Assay [1] relates to Leishmania infantum promastigote forms. Description: In vitro activity on promastigote. It is filed as cell-based. Conditions: for Selectivity index Promastigote forms: L. infantum, IC50 macrophages toxicity/IC50 activity; for IC50: Leishmania infantum, read-out: Activity IC50 Promastigote forms.
The test system of assay [2] is Leishmania infantum amastigote forms. Kind of assay: In vitro activity on amastigote. To be noted: for Selectivity index Amastigote forms: L. infantum, IC50 macrophages toxicity/IC50 activity; for IC50: Leishmania infantum, read-out: Activity IC50 Amastigote forms. It counts as cell-based.
In assay [3] the test system is J774.2 macrophages. Description: Cytotoxicity in J774.2 macrophages. It counts as cell-based. Conditions: Mus musculus, J774.2, 72 h, read-out: Toxicity in macrophages IC50.
The test system of assay [4] is Leishmania braziliensis promastigote forms. Description: In vitro activity on promastigote. It is filed as cell-based. Conditions: for Selectivity index Promastigote forms: L. braziliensis, IC50 macrophages toxicity/IC50 activity; for IC50: Leishmania braziliensis, read-out: Activity IC50 Promastigote forms. In a few lines:
(§1)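 Extracellular promastigotes were tested at 1, 10, 25 and 200 µM, and IC50 was derived by linear regression from Kc values, averaging four determinations.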

For assay [5], the system named is Leishmania braziliensis amastigote forms. Kind of assay: In vitro activity on amastigote. It is filed as cell-based. To be noted: for Selectivity index Amastigote forms: L. braziliensis, IC50 macrophages toxicity/IC50 activity; for IC50: Leishmania braziliensis, read-out: Activity IC50 Amastigote forms. In a few lines:
(§2)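 J774.2 macrophages were infected with promastigotes, which became intracellular amastigotes within 1 day; test compounds were then added. IC50 came from linear regression of Kc values at 1, 10, 25 and 200 µM, averaging four determinations.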

For assay [6], the system named is Leishmania donovani promastigote forms. Kind of assay: In vitro activity on promastigote. To be noted: for Selectivity index Promastigote forms: L. donovani, IC50 macrophages toxicity/IC50 activity; for IC50: Leishmania donovani, read-out: Activity IC50 Promastigote forms. It is filed as cell-based. In a few lines:
as §1

For assay [7], the system named is Leishmania donovani amastigote forms. Kind of assay: In vitro activity on amastigote. It counts as cell-based. To be noted: for Selectivity index Amastigote forms: L. donovani, IC50 macrophages toxicity/IC50 activity; for IC50: Leishmania donovani, read-out: Activity IC50 Amastigote forms. In a few lines: as §2
Assay [8] relates to Trypanosoma cruzi SN3 epimastigote forms. Description: Epimastigote assay, T. cruzi SN3. To be noted: for Selectivity index Epimastigote forms: T. cruzi SN3, IC50 Vero cell toxicity/IC50 activity; for IC50: Trypanosoma cruzi, read-out: Activity IC50 Epimastigote forms. It counts as cell-based. In a few lines: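 SN3 epimastigotes (Rhodnius prolixus isolate, Colombia) were grown at 28 °C in Grace's Insect Medium + 10% inactivated FBS. Exponential-phase cells were plated at 5×10^4 parasites/well with test compound in MTL medium at 100, 50, 25, 12,5 and 6,25 µM. Counts after 72 h used a Neubauer chamber. IC50 came from linear regression of Kc values; SI = Vero IC50/epimastigote IC50.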

Assay [9] concerns Vero cells. Description: Cytotoxicity in Vero cells. It is filed as cell-based. Conditions: Chlorocebus sabaeus, Vero, 72 h, read-out: Vero cells toxicity IC50. An outline of the steps: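 Vero cells were grown in RPMI + 10% inactivated FBS at 37 °C in humidified 5% CO2. They were resuspended at 1×10^5 cells/mL, cultured 2 days, then given fresh medium with test compound for 72 h. Viability was read by flow cytometry. IC50 was derived by linear regression from Kc values; results average four determinations.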

Assay [10] relates to Fe-SOD in L. infantum promastigotes. Kind of assay: Fe-SOD inhibition, L. infantum. It counts as biochemical, Leishmania infantum. To be noted: extent reached in the tested concentration range (Figure 6). An outline of the steps:
(§3)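 Promastigotes or T. cruzi epimastigotes were grown in MTL (HBSS + 10% heat-inactivated FBS) at 26 °C to ~1×10^7/mL. Log-phase cells were pelleted and held 24 h at 27 °C to excrete SOD. Filtered supernatant was fractionated with 35% then 85% ammonium sulphate and desalted on Sephadex G-25. Activity was measured as NBT reduction (methionine, riboflavin, Triton X-100) at 560 nm before and after 10 min UV illumination.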

Assay [11] has as its system Trypanosoma cruzi SN3 amastigote forms. Description: Amastigote assay, T. cruzi SN3. It is filed as cell-based. Conditions: for Selectivity index Amastigote forms: T. cruzi SN3, IC50 Vero cell toxicity/IC50 activity; for IC50: Trypanosoma cruzi, read-out: Activity IC50 Amastigote forms. An outline of the steps:
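Vero cells in RPMI + 10% inactivated FBS (37 °C, 5% CO2) were seeded at 1×10^4 cells/well on coverslips for 2 days. They were infected 10:1 with SN3 metacyclic forms, obtained by 12-day culture of epimastigotes at 28 °C in modified Grace's medium (~40% metacyclic). After 24 h, cells were washed and exposed to 6.25–100 µM for 72 h. Giemsa-stained amastigotes were counted; IC50 from four determinations; SI used Vero IC50.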

The subject of assay [12] is Trypanosoma cruzi SN3 trypomastigote forms. Kind of assay: Trypomastigote activity, T. cruzi SN3. It counts as cell-based. To be noted: for Selectivity index Trypomastigote forms: T. cruzi SN3, IC50 Vero cell toxicity/IC50 activity; for IC50: Trypanosoma cruzi, read-out: Activity IC50 Trypomastigote forms.
Assay [13] deals with Fe-SOD in T. cruzi epimastigotes. Kind of assay: Fe-SOD inhibition, T. cruzi. Conditions: extent reached in the tested concentration range (Figure 9). It counts as biochemical, Trypanosoma cruzi. In a few lines: as §3

`c1cnc(NCCCn2ccnc2)cn1` [4 b, N‐(3‐(1H‐imidazol‐1‐yl)propyl)pyrazin‐2‐amine]: the “Selectivity index Promastigote forms” value in [1] is 15; in assay [4] it was 16; in assay [6] it was 7. In addition, the IC50 (commonly the midpoint of a concentration-inhibition curve) worked out at 1.6 ± 0.2 µM in assay [1]; 2.7 ± 0.1 µM in [2]; 23.8 ± 1.9 µM in assay [3]; 1.5 ± 0.2 µM in [4]; 2.3 ± 0.2 µM in [5]; 3.6 ± 0.4 µM in assay [6]. The IC50 in assay [7] worked out at 2.5 µM; in [8], 15.7 ± 0.5 µM; in [9], 26.8 ± 0.9 µM. The “Selectivity index Amastigote forms” value in [2] is reported as 9; in assay [5], 10; in assay [7], 9. Besides, the “Selectivity index Epimastigote forms” value in assay [8] is recorded as 2 (2). Besides, the “extent of inhibition of enzymatic activity” value in assay [10] is recorded as “more than 80%”.

As for `c1ccc2c(NCCCn3ccnc3)nncc2c1` [1 f, 1‐[3‐(imidazol‐1‐yl)propylamino]phthalazine], the “Selectivity index Promastigote forms” value in assay [1] stood at 19; in assay [4], 12; in [6] it was 4. Moreover, the IC50 in assay [1] was 11.1 ± 0.4 µM; in assay [2], 10.7 ± 0.7 µM; in [3], 211 ± 10.3 µM; in assay [4], 17.8 ± 1.4 µM; in assay [5], 15 ± 0.9 µM; in assay [6] it was 52 ± 3.6 µM. Further, the IC50 in assay [7] is 44.7 ± 5.6 µM; in [8], 102 ± 4.1 µM; in [11], 44.3 ± 2.7 µM; in assay [12], 40.8 ± 3.1 µM; in [9], 156 ± 4.6 µM. Moreover, the “Selectivity index Amastigote forms” value in [2] was found to be 20; in assay [5] it was 14; in assay [7], 5; in [11], 3. Moreover, the “Selectivity index Epimastigote forms” value in assay [8] is 1. Besides, the “Selectivity index Trypomastigote forms” value in [12] is 4.

Regarding `c1ccc2c(NCCCn3ccnc3)ncnc2c1` [3 b, N ‐[3‐(1H‐imidazol‐1‐yl)propyl]quinazolin‐4‐amine], the “Selectivity index Promastigote forms” value in [1] worked out at 3; in assay [4], 6; in assay [6] it was 23. The half-inhibitory concentration (IC50) in [1] was 14.7 ± 0.6 µM; in assay [2] it was 11.9 ± 0.7 µM; in assay [3], 45.9 ± 2.8 µM; in assay [4] it was 7.6 ± 0.5 µM; in assay [5], 6.6 ± 0.6 µM; in assay [6], 2 ± 0.4 µM. For the same compound, the IC50 in [7] is 2.7 ± 0.3 µM; in assay [8], 9.4 ± 0.7 µM; in assay [11] it was 2.4 µM; in [12], 1.3 ± 0.6 µM; in assay [9], 121 ± 6.3 µM. In addition, the “Selectivity index Amastigote forms” value came to 4 in assay [2], 7 in [5], 17 in assay [7] and 50 in [11]. The “Selectivity index Epimastigote forms” value in [8] was found to be 13. Besides, the “Selectivity index Trypomastigote forms” value in assay [12] was found to be 93. Further, the “extent of inhibition of enzyme activity” value in assay [13] was “approximately 50%”.

The record behind these values is PMC9298202 (Chemmedchem, 2021).
